Screening results as filed in PubChem.
Sampled rows, rich in hits. Any-hit rate of the full collection: about 3.1%.
T cruzi repl: blocks replication of Trypanosoma cruzi; T. cruzi beta-gal in NIH3T3, luminescence, 90 h; inhibition, % (test concentration not listed); actives 1.4% (n = 300,000); AID 1885;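 active = mean inhibition across valid replicates above about 55%, limit read from the data; inconclusive = mean below that limit but half or more replicates reach it; inactive = mean below it, under half of replicates reach it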;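 note: signal also drops with host cell toxicity which is not excluded here; 0% = plate median of DMSO wells and 100% = zero luminescence signal; higher percent means less beta-gal luminescence so fewer parasites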
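Read-out: Parasite load inhibition, % | Test system: Mouse NIH/3T3 fibroblasts infected with β-gal-expressing T. cruzi Tulahuen C4 | Amount: 5,000 cells/well | Medium: DMEM, 2% fetal bovine serum | Signal: GalScreen β-gal luminescence, detergent lysis, 60 min | Timing: 3 h attach, ≥90 h co-culture | Also added: Tulahuen C4 trypomastigotes, 5000/well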
Calb FLC: affects C. albicans growth with fluconazole | C. albicans CaCi-2 + fluconazole, Alamar Blue growth, 48 h | growth inhibition, % (test concentration not listed) | actives 0.57% (n = 300,000) | AID 1979;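 active = growth inhibition above about 58% in most replicates, limit read from the data, passing the limit was not always enough; inconclusive = exactly half the replicates above a set limit; inactive = most replicates below a set limit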;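 note: all wells also contain fluconazole at 8 µg/ml as a sub-toxic cotreatment; 0% = median of DMSO wells and 100% = median of geldanamycin control wells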
CSC inhib: blocks cancer stem cells; cancer stem cell-like cells viability, luminescence; inhibition, % at 7.5 µM; actives 1.1% (n = 300,000); AID 2717; in the data active = inhibition above about 75%; inconclusive = no clear call, values can overlap the other calls; tested in HMLE shEcad cells
TAG inh: triacylglycerol accumulation inhibition; H9c2 cells, Nile Red lipid (TAG) fluorescence; cells loaded with 200 µM oleic acid; inhibition, % at 12.5 µM; actives 0.66% (n = 230,000);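 active = pattern-corrected inhibition of lipid staining of at least 50% with the nuclear-stain viability signal not falling by more than 50%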;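 note: 0% = DMSO wells and 100% = triacsin C control wells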
Bfl-1 A1 inh: inhibitors of the anti-apoptotic protein A1, read as caspase activation; MEF A1-2A-BIM cells, Caspase-Glo 3/7 luminescence, 3 h; percent of clofoctol response, vehicle zero; caspase activation, % (test concentration not listed); actives 0.066% (n = 330,000); AID 2462;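 active = over half of replicate activation scores above 10%, or exactly half above 10 with the replicate mean above 10; inconclusive = replicate mean below 10 yet half the replicates above 10; inactive = over half of replicates below 10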
Beta cell apopt: blocks beta cell apoptosis; INS-1E cytokine-induced death, ATP luminescence, 48 h; percent of positive-control rescue, neutral wells zero; actives 0.8% (n = 300,000); AID 435005; protection from apoptosis, % (concentration not given with the values);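 active = Every replicate reaches about 75%, or at least half do and their mean reaches it too, limit read from the data; inconclusive = At least half of replicates reach the limit but their mean does not; inactive = Under half of replicates reach the limit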;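 note: 0% = cytokine-treated negative control wells and 100% = positive control rescue; higher means more ATP so stronger rescue from cytokine killing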
Numbers without * were called inactive; ? = inconclusive; / = no result given; + = active, no number; ! = a repeat was not active.

SMILES	T cruzi repl	Calb FLC	CSC inhib	TAG inh	Bfl-1 A1 inh	Beta cell apopt
CC1=NNC(=O)/C1=C\c1cn(-c2ccccc2)nc1-c1ccc(Cl)cc1	47.5	1.3	101.5*	/	41.4*	107.0*
CC(C)(C)C(=O)NC(=S)NNC(=O)c1ccc(-c2ccccc2)cc1	43.1	98.2*	90.9*	10.4	-0.4	76.0*
Cc1cc(C)c(S(=O)(=O)c2ccccc2C)c(Cl)n1	54.8*	-6.9	-6.1	/	0.1	-8.5
Cc1ccc([N+](=O)[O-])cc1S(=O)(=O)Nc1cccc(S(=O)(=O)Nc2ccccc2C(=O)O)c1	/	/	-7.6	-17.2	1.1	-3.3
COc1ccc(OC2C(=O)N(Cc3ccc(F)cc3)C2c2ccc(OC)c(OC)c2)cc1 (stereo not given)	25.4	1.7	/	/	1.9	/
CCCCOc1ccc(C(=O)NNC(=S)NC(=O)CC)cc1	3.9	87.4*	46.5	-13.9	-0.1	78.9*
COc1ccc(-n2c(C)cc(/C=C3\SC(=S)NC3=O)c2C)cc1	6.5	-2.3	9.5	/	0.5	5.8
Oc1ccc(CCNc2c3ccccc3nc3ccccc23)cc1O	10.5	57.1	76.1*	/	0.4	-6.2
CCn1nc(C)c(CNC(=O)Nc2ccc3c(c2)OCO3)c1C	-5.3	18.7	4.3	4.9	-3.6	1.4
CC(=O)c1sc2nc(-c3ccccc3)cc(C)c2c1N	56.5*	-28.0	-6.1	/	-0.1	8.0
Cc1c(C)n(CCc2ccccc2)c2ncnc(NCCO)c12	0.8	-2.1	0.6	/	0.6	1.9
CC1(c2ccc(Cl)cc2)NC(=O)N(CC(=O)N2CCN(C(=O)c3cccs3)CC2)C1=O (stereo not given)	/	/	/	-0.6	/	/
Fc1ccc(C2c3[nH]c4ccccc4c3CCN2Cc2cccn2-c2ncccn2)cc1 (stereo not given)	69.7*	-20.7	-8.0	26.1	0.0	4.3
COC(=O)c1ccc(OC(=O)CS(=O)c2ccccc2[N+](=O)[O-])cc1 (stereo not given)	-11.9	-3.8	-3.0	/	0.8	-7.7
S=C(Nc1ccccc1)Nc1nc2ccccc2n1CCOc1ccc(Cl)cc1	-28.5	92.0*	+	/	-0.7	53.2
O=C(NC1=C(Nc2ccc(F)cc2)C(=O)c2ccccc2C1=O)c1ccc(Cl)cc1	-3.5	-0.1	30.8	/	0.0	87.0*
S=C(Nc1ccc(Cl)cc1)Nc1ccc2c(c1)OCCO2	/	80.8*	-4.6	-10.7	-1.5	-5.6
Cc1cccc(C)c1OCc1cn(CC(=O)c2ccc(O)cc2)nn1	/	/	/	-8.3	/	/
O=[N+]([O-])c1ccc(-c2ccn[nH]2)o1	68.1*	48.9	-2.9	-0.1	0.0	-2.4
COc1ccc(-c2csc(N=C(N)N)n2)cc1	0.6	6.4	6.1	-7.6	-0.1	-1.5
S=C(NCCCN1CCOCC1)N1CCN(c2nc(-c3ccc(Cl)cc3)cs2)CC1	2.3	?	103.7*	/	0.1	85.3*
Cc1cc2c(=O)n(C)c(SCC(=O)Nc3ccc(F)cc3)nc2s1	/	/	/	14.7	/	/
O=C(COC(=O)c1cn(-c2ccccc2)nc1-c1ccccc1)c1cccc([N+](=O)[O-])c1	20.4	-3.6	42.4	/	-0.2	102.2*
COc1cc(-c2noc(C)c2/C=C/c2ccc(OC(C)=O)cc2)cc(OC)c1OC	35.4	21.0	109.2*	44.4	1.3	15.1
O=C(CCl)N1c2ccccc2CCc2ccccc21	71.3*	84.0*	-5.5	11.6	-0.8	-11.3
SMILES	T cruzi repl	Calb FLC	CSC inhib	TAG inh	Bfl-1 A1 inh	Beta cell apopt
NC(=O)c1ccsc1NC(=O)COC(=O)c1cccnc1Cl	/	/	-9.2	2.0	-2.6	1.1
C=C(NC(=O)C(=C)NC(=O)c1csc(C2=NC3c4csc(n4)C4NC(=O)c5csc(n5)C([C@@](C)(O)C(C)O)NC(=O)C5CSC(=N5)/C(=C\C)NC(=O)C(C(C)O)NC(=O)c5csc(n5)[C@]3(CC2)NC(=O)C(C)NC(=O)C(=C)NC(=O)C(C)NC(=O)C(C(C)CC)NC2C=Cc3c(C(C)O)cc(nc3C2O)C(=O)OC4C)n1)C(N)=O (stereo not given in full)	/	/	80.5*	/	0.3	-8.8
CCCc1cc(=O)[nH]c(SCC(=O)Nc2cc(S(=O)(=O)N3CCCCC3)ccc2Cl)n1	/	/	/	-4.8	/	/
CCCc1nnc(NC(=O)c2nc(S(=O)(=O)Cc3ccc(C)cc3)ncc2Cl)s1	-3.8	-4.2	107.7*	/	1.2	-18.0
Cc1ccc(-c2csc(NC(=O)c3c(C)noc3C)n2)s1	/	/	1.0	-29.4	-2.2	123.9*
O=C(Nc1nc2cc3c(cc2s1)OCCO3)c1ccc([N+](=O)[O-])o1	59.1*	38.5	-12.7	69.3	-0.2	-9.9
CCOC(=O)c1ccccc1Nc1cn(C(C)=O)c2ccccc12	-11.2	4.9	55.0	36.9	0.6	2.4
CCC(=O)Nc1c(-c2ccc3ccccc3c2)nc2ccccn12	-6.2	10.6	-4.6	/	0.2	-4.9
O=C(NCCCNC(=O)c1ccccn1)c1ccc(F)cc1	-23.2	-8.6	-3.2	/	-1.4	-2.4
O=C1C=C(c2cc(F)ccc2F)C[C@@H](c2ccc(Cl)cc2)C1	/	/	48.5	13.1	-0.7	-4.2
COc1ccc(NC(=O)c2nn(C)c3c2CS(=O)(=O)c2ccccc2-3)cc1	-1.9	-13.5	-1.6	/	-0.6	-7.7
CNc1nc(N/N=C/c2cc([N+](=O)[O-])ccc2F)nc(Nc2ccccc2)n1	/	/	/	23.7	/	/
Cc1[nH]c2ccccc2c1C(=O)CCl	28.0	95.7*	/	-11.6	/	/
CCOc1ccc(C(=O)CC(Sc2ccc(C)cc2)C(=O)O)cc1 (stereo not given)	-17.0	-14.4	4.2	1.0	0.5	-26.6
COc1cc2nc(N3CCN(c4cc(C)ccc4C)CC3)nc(N)c2cc1OC	55.5*	12.3	105.9*	/	-0.4	118.2*
CCOC(=O)c1ccc(NC(=O)c2nc[nH]c2C(=O)N[C@@H](C)CO)cc1	/	/	/	5.2	/	/
Oc1ccc(N=Nc2ccc3c(c2)OCCO3)c(O)c1	-11.7	3.4	84.5*	-1.5	-7.8	4.4
CCCCCCCCCCCCCCCC[n+]1cccc(C(=O)N(CC)CC)c1	43.8	68.6	142.8*	58.6*!	1.3	90.7*
COc1cc2oc3ccc(C#Cc4ccccn4)cc3c(=O)c2cc1OC	58.7*	57.4	6.8	3.6	1.3	/
Fc1cccc(CO/N=C/c2c(-c3ccccc3)nc3ccc(Cl)cn23)c1	50.9	3.8	/	6.6	/	7.8
CCN1CCC(O)(/C=C/c2ccc(C(C)C)cc2)C(C(=O)/C=C/c2ccc(C(C)C)cc2)C1 (stereo not given)	/	/	/	66.2*	/	/
